Positions of bridges follow the written chain, without caps; N, C: chain ends. Non-standard residues stand in square brackets, D forms with d. Residues, ends and D or L forms follow the SMILES beside them. *: point of attachment. Threoninol(2S,3R) = C[C@@H](O)[C@H](CO)N*
What was measured:
Assay type in all cases: cell-based
[1] = target: Somatostatin receptor type 3 (Homo sapiens) (UniProt P32745); experiment: Binding assay at human somatostatin receptor 3 (hsst3) expressed in CCL-39 cells using LTT-CST-14-(Tyr10) as radioligand.
Somatostatin receptor type 3 (Homo sapiens), sequence (P32745 whole entry): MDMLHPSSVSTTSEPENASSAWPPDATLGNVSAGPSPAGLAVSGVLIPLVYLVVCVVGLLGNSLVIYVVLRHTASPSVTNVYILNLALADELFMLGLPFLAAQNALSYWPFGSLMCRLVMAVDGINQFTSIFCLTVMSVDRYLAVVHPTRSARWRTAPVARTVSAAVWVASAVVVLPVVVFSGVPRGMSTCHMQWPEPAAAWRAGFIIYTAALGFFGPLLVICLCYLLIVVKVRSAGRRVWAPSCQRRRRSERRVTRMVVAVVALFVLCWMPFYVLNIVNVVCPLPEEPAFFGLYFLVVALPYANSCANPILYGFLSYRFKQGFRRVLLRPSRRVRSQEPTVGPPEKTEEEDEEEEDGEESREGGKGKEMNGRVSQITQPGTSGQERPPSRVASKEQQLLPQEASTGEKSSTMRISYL
How it was run: (§1)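 Chinese hamster lung fibroblast CCL39 cells stably expressing each hsst receptor; crude membrane homogenates in 10 mM HEPES pH 7.5, 0.5% BSA, 5 mM MgCl2, 5 mg/mL bacitracin. Competition against 25-50 pM [125I][Tyr10]CST14; 1 µM SRIF14 defines nonspecific binding. Vacuum filtration, bound radioactivity counted. Triplicate curves fitted by nonlinear regression; pKD reported.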

[2] = target: Somatostatin receptor type 4 (Homo sapiens) (UniProt P31391); experiment: Binding assay at human somatostatin receptor 4 (hsst4) expressed in CCL-39 cells using LTT-CST-14-(Tyr10) as radioligand.
Somatostatin receptor type 4 (Homo sapiens), sequence (P31391 whole entry): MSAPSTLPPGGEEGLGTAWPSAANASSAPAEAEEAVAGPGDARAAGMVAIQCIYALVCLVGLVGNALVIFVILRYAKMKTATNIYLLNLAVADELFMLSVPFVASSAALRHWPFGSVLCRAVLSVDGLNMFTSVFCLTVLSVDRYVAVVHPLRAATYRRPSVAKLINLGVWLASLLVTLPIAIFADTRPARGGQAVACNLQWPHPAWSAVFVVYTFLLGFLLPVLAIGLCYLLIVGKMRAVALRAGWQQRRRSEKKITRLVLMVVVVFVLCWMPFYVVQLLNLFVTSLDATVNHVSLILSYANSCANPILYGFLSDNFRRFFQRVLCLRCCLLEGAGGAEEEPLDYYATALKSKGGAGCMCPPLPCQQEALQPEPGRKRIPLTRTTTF
How it was run: (§2)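 Chinese hamster lung fibroblast CCL39 cells stably expressing each hsst receptor; crude membrane homogenates in 10 mM HEPES pH 7.5, 0.5% BSA, 5 mM MgCl2, 5 mg/mL bacitracin. Vacuum filtration, bound radioactivity counted. Triplicate curves fitted by nonlinear regression; pKD reported.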

[3] = target: Somatostatin receptor type 2 (Homo sapiens) (UniProt P30874); experiment: Binding assay at human somatostatin receptor 2 (hsst2) expressed in CCL-39 cells using LTT-CST-14-(Tyr10) as radioligand.; how it was run: as §2
Somatostatin receptor type 2 (Homo sapiens), sequence (P30874 whole entry): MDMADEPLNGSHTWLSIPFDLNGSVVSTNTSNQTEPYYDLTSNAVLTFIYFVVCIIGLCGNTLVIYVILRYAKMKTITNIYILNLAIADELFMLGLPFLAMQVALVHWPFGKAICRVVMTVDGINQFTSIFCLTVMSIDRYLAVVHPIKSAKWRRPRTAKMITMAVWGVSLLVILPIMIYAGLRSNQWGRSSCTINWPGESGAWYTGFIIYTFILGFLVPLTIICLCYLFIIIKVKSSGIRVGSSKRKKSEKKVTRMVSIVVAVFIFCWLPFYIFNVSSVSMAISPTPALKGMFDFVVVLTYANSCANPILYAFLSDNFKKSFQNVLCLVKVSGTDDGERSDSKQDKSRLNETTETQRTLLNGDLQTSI

[4] = target: Somatostatin receptor type 5 (Homo sapiens) (UniProt P35346); experiment: Binding assay at human somatostatin receptor 5 (hsst5) expressed in CCL-39 cells using LTT-CST-14-(Tyr10) as radioligand.; how it was run: as §2
Somatostatin receptor type 5 (Homo sapiens), sequence (P35346 whole entry): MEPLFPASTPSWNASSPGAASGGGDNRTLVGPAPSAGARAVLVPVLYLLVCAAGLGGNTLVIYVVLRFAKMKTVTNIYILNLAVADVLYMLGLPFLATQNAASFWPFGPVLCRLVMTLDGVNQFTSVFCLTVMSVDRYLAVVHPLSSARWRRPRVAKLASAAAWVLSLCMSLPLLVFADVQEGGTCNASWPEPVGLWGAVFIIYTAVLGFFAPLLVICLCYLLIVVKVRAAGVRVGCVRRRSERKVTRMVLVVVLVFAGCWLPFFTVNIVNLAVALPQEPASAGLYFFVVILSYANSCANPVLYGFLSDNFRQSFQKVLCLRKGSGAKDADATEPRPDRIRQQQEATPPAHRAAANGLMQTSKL

[5] = target: Somatostatin receptor type 1 (Homo sapiens) (UniProt P30872); experiment: Binding assay at human somatostatin receptor 1 (hsst1) expressed in CCL-39 cells using LTT-CST-14-(Tyr10) as radioligand.; how it was run: as §1
Somatostatin receptor type 1 (Homo sapiens), sequence (P30872 whole entry): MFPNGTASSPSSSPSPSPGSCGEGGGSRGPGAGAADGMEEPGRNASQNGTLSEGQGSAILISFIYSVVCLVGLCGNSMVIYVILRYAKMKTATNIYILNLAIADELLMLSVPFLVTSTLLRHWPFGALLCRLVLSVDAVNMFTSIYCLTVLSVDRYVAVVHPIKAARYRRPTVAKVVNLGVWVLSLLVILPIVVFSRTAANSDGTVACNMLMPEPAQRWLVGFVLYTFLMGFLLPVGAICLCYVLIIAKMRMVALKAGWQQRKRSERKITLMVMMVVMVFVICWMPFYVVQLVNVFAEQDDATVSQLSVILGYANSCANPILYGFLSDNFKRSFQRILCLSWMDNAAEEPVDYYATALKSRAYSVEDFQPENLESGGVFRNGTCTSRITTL

Row | pKD [1] | pKD [2] | pKD [3] | pKD [4] | pKD [5] | SMILES
1 | < 5 | 7.08 | < 5 | < 5 | 4.88 | CC(=O)N[C@H](CC(=O)NC[C@H](CCCCN)C(=O)N[C@H](CC(=O)N[C@H](CC(N)=O)Cc1ccccc1)Cc1c[nH]c2ccccc12)[C@@H](C)O
2 | < 5 | < 4 | < 4 | < 4 | < 4 | CC(=O)N[C@H](CC(=O)N[C@@H](CCCCN)CC(=O)N[C@H](CC(=O)N[C@H](CC(N)=O)Cc1ccccc1)Cc1c[nH]c2ccccc12)[C@@H](C)O
3 | < 5 | < 5 | < 4 | < 4 | < 4 | CC(=O)N[C@H](C(=O)N[C@@H](CCCCN)C(=O)N[C@@H](Cc1c[nH]c2ccccc12)C(=O)N[C@@H](Cc1ccccc1)C(N)=O)[C@@H](C)O (Ac-TKWF-NH2)

Row | SMILES | pKD [1] | pKD [2] | pKD [3] | pKD [4] | pKD [5]
4 | C[C@@H](O)[C@H](CO)NC(=O)[C@@H]1CSSC[C@H](NC(=O)[C@H](N)Cc2ccccc2)C(=O)N[C@@H](Cc2ccccc2)C(=O)N[C@H](Cc2c[nH]c3ccccc23)C(=O)N[C@@H](CCCCN)C(=O)N[C@@H]([C@@H](C)O)C(=O)N1 (H-[dF]CF[dW]KTC-{Threoninol(2S,3R)}; disulfide 2-7) | 8.6 | – | – | – | –
